For 38 sequences, folding enthalpy and Tm results are on record in the array DNA melting data of Ke et al. (doi:10.1101/2024.01.08.574731).

A short description of data set [1]: folding enthalpy; higher = less favourable; fluorescence melt of hairpins on a sequencing array, two-state fit. As to conditions: sodium 0.088 M. Summed up:
(§1)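 To match UV melts, fitted temperatures were raised by 9.35 °C. These fits were bootstrapped two-state models that gave melting temperature and folding enthalpy, combined by inverse variance over four replicates. The input was normalised Cy3 fluorescence of library hairpins with annealed Cy3 and quencher oligos on a sequenced MiSeq flow cell, imaged in 50 mM Na-HEPES pH 8.0, 25 mM NaCl in 2.5 °C steps up to 60 °C.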

Data set [2] in a line: melting temperature; fluorescence melt of hairpins on a sequencing array, two-state fit, raised by 9.35 °C to match UV melts. As to conditions: sodium 0.088 M. The method, boiled down: as §1

Regarding GATCCCTTCGGGGATC ((((((....)))))), in data set [1], the folding enthalpy is -39.8 kcal/mol. Also, the Tm in data set [2] worked out at 65.2 °C.
On the same counts, the results for GATCCCTTGTGGGATC ((((((....)))))) are -31 kcal/mol and 62.4 °C.
As to GATCCCTTTAGGGATC ((((((....)))))), the folding enthalpy in data set [1] was -39.3 kcal/mol. In addition, the Tm in data set [2] is 68.9 °C.
In the case of GATCCGAAAACGGATC ((((((....)))))), in data set [1], the folding enthalpy was -37 kcal/mol. For the same sequence, the Tm in data set [2] amounted to 52.6 °C.
On the same counts, the results for GATCCGAAGCGGATC ((((((...)))))) are -37 kcal/mol and 55.4 °C.
Taken in the same sequence, the figures for GATCCGAAGTCGGATC ((((((....)))))) were -39.9 kcal/mol and 56.2 °C.
On the same counts, the results for GATCCGACAACGGATC ((((((....)))))) are -35 kcal/mol and 57 °C.
Regarding GATCCGACACCGGATC ((((((....)))))), the folding enthalpy in data set [1] is -37.4 kcal/mol. The Tm in data set [2] stood at 55.4 °C.
On to GATCCGACAGCGGATC ((((((....)))))), for which the folding enthalpy in data set [1] is -34.2 kcal/mol. Moreover, the Tm in data set [2] was 54 °C.
As to GATCCGACGAAAGTCATC (((..(((....)))))), in data set [1], the folding enthalpy is -9.01 kcal/mol. Besides, the Tm in data set [2] was determined as 25.9 °C.
Regarding GATCCGACGGCGGATC ((((((....)))))), the folding enthalpy in data set [1] is -48 kcal/mol. Further, the Tm in data set [2] was determined as 57.8 °C.
With GATCCGAGACGGATC ((((((...)))))), in data set [1], the folding enthalpy was -39.9 kcal/mol. The Tm in data set [2] stood at 55.8 °C.
In the case of GATCCGAGCTCGGATC ((((((....)))))), in data set [1], the folding enthalpy is -37.3 kcal/mol. The Tm in data set [2] amounted to 63 °C.
Taken in the same sequence, the figures for GATCCGAGGTCGGATC ((((((....)))))) were -38.8 kcal/mol and 58.3 °C.
Turning to GATCCGAGTCGGATC ((((((...)))))), in data set [1], the folding enthalpy was -35 kcal/mol. In data set [2], the Tm amounted to 59.5 °C.
Taken in the same sequence, the figures for GATCCGAGTTCGGATC ((((((....)))))) were -47.4 kcal/mol and 58.5 °C.
Taken in the same sequence, the figures for GATCCGATACCGGATC ((((((....)))))) were -29.9 kcal/mol and 57 °C.
For GATCCGATAGCGGATC ((((((....)))))), the folding enthalpy in data set [1] was -38.9 kcal/mol. In addition, the Tm in data set [2] came to 54.3 °C.
As to GATCCGATCCCGGATC ((((((....)))))), the folding enthalpy in data set [1] was -38.9 kcal/mol. Moreover, in data set [2], the Tm worked out at 55.6 °C.
As to GATCCGATCGCGGATC ((((((....)))))), the folding enthalpy in data set [1] was -37.9 kcal/mol. Also, the Tm in data set [2] was 56 °C.
On the same counts, the results for GATCCGATGCGGATC ((((((...)))))) are -31 kcal/mol and 57.7 °C.
On the same counts, the results for GATCCGATGTCGGATC ((((((....)))))) are -37.6 kcal/mol and 61.6 °C.
On the same counts, the results for GATCCGATTACGGATC ((((((....)))))) are -34.2 kcal/mol and 58.4 °C.
As for GATCCGCACTCGGATC ((((((....)))))), the folding enthalpy in data set [1] was -41 kcal/mol. For the same sequence, the Tm in data set [2] turned out to be 56.5 °C.
Take GATCCGCAGTCGGATC ((((((....)))))): the folding enthalpy in data set [1] was -35 kcal/mol. Also, in data set [2], the Tm worked out at 55.9 °C.
GATCCGCCAACGGATC ((((((....)))))): in data set [1], the folding enthalpy is -36 kcal/mol. Also, in data set [2], the Tm was determined as 57.7 °C.
On the same counts, the results for GATCCGCCGCGGATC ((((((...)))))) are -40.5 kcal/mol and 56.5 °C.
On the same counts, the results for GATCCGCCTACGGATC ((((((....)))))) are -37.9 kcal/mol and 59.6 °C.
Taken in the same sequence, the figures for GATCCGCGAAAGCGATC (((.(((....)))))) were -14 kcal/mol and 44.6 °C.
As to GATCCGCTAACGGATC ((((((....)))))), the folding enthalpy in data set [1] is -37.2 kcal/mol. Besides, in data set [2], the Tm came to 58.8 °C.
Taken in the same sequence, the figures for GATCCGCTGACGGATC ((((((....)))))) were -38 kcal/mol and 60.7 °C.
As for GATCCGCTGCCGGATC ((((((....)))))), the folding enthalpy in data set [1] was -36.4 kcal/mol. Also, in data set [2], the Tm turned out to be 57 °C.
As for GATCCGCTTCGGATC ((((((...)))))), in data set [1], the folding enthalpy is -39 kcal/mol. The Tm in data set [2] came to 58.6 °C.
Taken in the same sequence, the figures for GATCCGGAATCGGATC ((((((....)))))) were -45.2 kcal/mol and 62 °C.
Take GATCCGGACACGGATC ((((((....)))))): the folding enthalpy in data set [1] is -43.2 kcal/mol. For the same sequence, the Tm in data set [2] came out at 66 °C.
On the same counts, the results for GATCCGGACCGGATC ((((((...)))))) are -34.6 kcal/mol and 57.3 °C.
Taken in the same sequence, the figures for GATCCGGAGCGGATC ((((((...)))))) were -33.3 kcal/mol and 56.1 °C.
Taken in the same sequence, the figures for GATCCGGCTTCGGATC ((((((....)))))) were -39.8 kcal/mol and 59.5 °C.
